Calls of active or inactive are those of the source. The rule behind the calls is not given here.
How the values were obtained:
[1] = target: T1, Tyrosine--tRNA ligase (Escherichia coli (strain K12)) (UniProt P0AGJ9); experiment: Inhibition of tyrRS in Escherichia coli BL21 (DE3) pLysS S30 extract over expressing RimL incubated for 5 to 60 mins in presence of 14C-labeled tyrosine by liquid scintillation counting method relative to control
T1 sequence (whole entry): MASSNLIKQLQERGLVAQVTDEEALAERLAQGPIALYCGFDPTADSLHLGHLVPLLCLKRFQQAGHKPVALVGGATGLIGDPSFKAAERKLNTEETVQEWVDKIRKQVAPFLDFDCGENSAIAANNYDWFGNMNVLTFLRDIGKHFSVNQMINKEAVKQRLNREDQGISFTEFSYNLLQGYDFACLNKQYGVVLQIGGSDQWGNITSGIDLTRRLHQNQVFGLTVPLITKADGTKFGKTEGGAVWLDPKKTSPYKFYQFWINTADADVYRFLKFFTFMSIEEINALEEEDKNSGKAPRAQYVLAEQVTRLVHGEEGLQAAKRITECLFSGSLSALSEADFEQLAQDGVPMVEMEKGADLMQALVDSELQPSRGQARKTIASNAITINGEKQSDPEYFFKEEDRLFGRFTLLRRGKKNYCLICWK

[2] = target: T1, Tyrosine--tRNA ligase (Escherichia coli (strain K12)); experiment: Inhibition of tyrRS in Escherichia coli NCIB 8743 S30 extract assessed as aminoacylation at 250 nM incubated for 5 mins in presence of 14C-labeled tyrosine by liquid scintillation counting method relative to control; set-up: scale not given: the % may be the effect or the level left
Summary of the method: (§1)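 S30 extract from cells grown in LB at 37 °C to OD600 1.2, sonicated, twice clarified; diluted 10-fold. Inhibitor (5 µM stock) preincubated 5 min with extract, then aminoacylation at 37 °C with 30 mM Tris pH 8.0, 1 mM DTT, 5 g/L tRNA, 3 mM ATP, 30 mM KCl, 8 mM MgCl₂, ¹⁴C-Ile 15 µM or ¹⁴C-Tyr 9.66 µM; quenched at 1 min, TCA filters counted. Activity relative to no-inhibitor extract; mean of three.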

[3] = target: T1, Tyrosine--tRNA ligase (Escherichia coli (strain K12)); experiment: Inhibition of tyrRS in Escherichia coli BL21 (DE3) pLysS S30 extract over expressing SUMO incubated for 5 to 60 mins in presence of 14C-labeled tyrosine by liquid scintillation counting method
[4] = target: T1, Tyrosine--tRNA ligase (Escherichia coli (strain K12)); experiment: Inhibition of tyrRS in Escherichia coli BL21 (DE3) pLysS S30 extract over expressing YhhY incubated for 5 to 60 mins in presence of 14C-labeled tyrosine by liquid scintillation counting method
[5] = target: Isoleucine--tRNA ligase (Escherichia coli K-12) (UniProt P00956); experiment: Inhibition of ileRS in Escherichia coli BL21 (DE3) pLysS S30 extract over expressing SUMO incubated for 5 to 60 mins in presence of 14C-labeled isoleucine and acetyl-CoA by liquid scintillation counting method
Isoleucine--tRNA ligase (Escherichia coli K-12), sequence (P00956 whole entry): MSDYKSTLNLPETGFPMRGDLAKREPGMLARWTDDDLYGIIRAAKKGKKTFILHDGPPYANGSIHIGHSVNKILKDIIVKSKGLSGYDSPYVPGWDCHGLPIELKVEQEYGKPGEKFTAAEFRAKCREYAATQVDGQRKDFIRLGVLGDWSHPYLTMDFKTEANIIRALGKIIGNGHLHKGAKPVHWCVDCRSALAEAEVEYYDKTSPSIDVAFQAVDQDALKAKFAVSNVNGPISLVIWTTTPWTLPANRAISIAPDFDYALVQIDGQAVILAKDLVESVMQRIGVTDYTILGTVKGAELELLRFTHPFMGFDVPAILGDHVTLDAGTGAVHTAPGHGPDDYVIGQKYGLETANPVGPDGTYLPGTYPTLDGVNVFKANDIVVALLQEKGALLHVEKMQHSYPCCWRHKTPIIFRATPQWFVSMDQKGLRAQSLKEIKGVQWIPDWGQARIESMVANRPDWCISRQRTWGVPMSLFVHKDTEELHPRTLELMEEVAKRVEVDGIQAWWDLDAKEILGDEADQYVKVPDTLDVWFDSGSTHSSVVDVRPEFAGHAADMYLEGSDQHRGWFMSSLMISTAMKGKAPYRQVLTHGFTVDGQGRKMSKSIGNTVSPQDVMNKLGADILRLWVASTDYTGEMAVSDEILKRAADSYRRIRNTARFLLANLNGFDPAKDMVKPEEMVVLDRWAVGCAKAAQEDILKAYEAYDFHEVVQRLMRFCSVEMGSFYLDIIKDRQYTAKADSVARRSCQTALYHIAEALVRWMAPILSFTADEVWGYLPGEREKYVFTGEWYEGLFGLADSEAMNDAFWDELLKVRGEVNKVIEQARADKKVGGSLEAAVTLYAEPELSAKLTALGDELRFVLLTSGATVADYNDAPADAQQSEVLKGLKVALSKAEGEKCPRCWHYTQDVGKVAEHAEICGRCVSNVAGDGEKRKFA

[6] = target: Isoleucine--tRNA ligase (Escherichia coli K-12) (UniProt P00956); experiment: Inhibition of ileRS in Escherichia coli BL21 (DE3) pLysS S30 extract over expressing RimI incubated for 5 to 60 mins in presence of 14C-labeled isoleucine and acetyl-CoA by liquid scintillation counting method
[7] = target: T1, Tyrosine--tRNA ligase (Escherichia coli (strain K12)); experiment: Inhibition of tyrRS in Escherichia coli BL21 (DE3) pLysS S30 extract over expressing RimI incubated for 5 to 60 mins in presence of 14C-labeled tyrosine by liquid scintillation counting method
Tyrosine--tRNA ligase = target: T2, Tyrosine--tRNA ligase (Escherichia coli (strain K12), UniProt P0AGJ9); experiment: Inhibition of purified Escherichia coli BL21 (DE3) tyrRS incubated for 10 mins in presence of 14C-labeled tyrosine by radiolabel transfer assay; conditions: read-out: Ki(app)
T2 sequence (P0AGJ9 whole entry): T1 sequence (whole entry)

[8] = target: Isoleucine--tRNA ligase (Escherichia coli K-12) (UniProt P00956); experiment: Inhibition of ileRS in Escherichia coli BL21 (DE3) pLysS S30 extract over expressing RimL incubated for 5 to 60 mins in presence of 14C-labeled isoleucine and acetyl-CoA by liquid scintillation counting method
[9] = target: Isoleucine--tRNA ligase (Escherichia coli K-12) (UniProt P00956); experiment: Inhibition of ileRS in Escherichia coli BL21 (DE3) pLysS S30 extract over expressing YhhY incubated for 5 mins in presence of 14C-labeled isoleucine and acetyl-CoA by liquid scintillation counting method
[10] = target: Leucine--tRNA ligase (Escherichia coli (strain K12)) (UniProt P07813); experiment: Inhibition of leuRS in Escherichia coli BL21 (DE3) pLysS S30 extract over expressing YhhY incubated for 60 mins in presence of 14C-labeled leucine by liquid scintillation counting method
Leucine--tRNA ligase (Escherichia coli (strain K12)), sequence (P07813 whole entry): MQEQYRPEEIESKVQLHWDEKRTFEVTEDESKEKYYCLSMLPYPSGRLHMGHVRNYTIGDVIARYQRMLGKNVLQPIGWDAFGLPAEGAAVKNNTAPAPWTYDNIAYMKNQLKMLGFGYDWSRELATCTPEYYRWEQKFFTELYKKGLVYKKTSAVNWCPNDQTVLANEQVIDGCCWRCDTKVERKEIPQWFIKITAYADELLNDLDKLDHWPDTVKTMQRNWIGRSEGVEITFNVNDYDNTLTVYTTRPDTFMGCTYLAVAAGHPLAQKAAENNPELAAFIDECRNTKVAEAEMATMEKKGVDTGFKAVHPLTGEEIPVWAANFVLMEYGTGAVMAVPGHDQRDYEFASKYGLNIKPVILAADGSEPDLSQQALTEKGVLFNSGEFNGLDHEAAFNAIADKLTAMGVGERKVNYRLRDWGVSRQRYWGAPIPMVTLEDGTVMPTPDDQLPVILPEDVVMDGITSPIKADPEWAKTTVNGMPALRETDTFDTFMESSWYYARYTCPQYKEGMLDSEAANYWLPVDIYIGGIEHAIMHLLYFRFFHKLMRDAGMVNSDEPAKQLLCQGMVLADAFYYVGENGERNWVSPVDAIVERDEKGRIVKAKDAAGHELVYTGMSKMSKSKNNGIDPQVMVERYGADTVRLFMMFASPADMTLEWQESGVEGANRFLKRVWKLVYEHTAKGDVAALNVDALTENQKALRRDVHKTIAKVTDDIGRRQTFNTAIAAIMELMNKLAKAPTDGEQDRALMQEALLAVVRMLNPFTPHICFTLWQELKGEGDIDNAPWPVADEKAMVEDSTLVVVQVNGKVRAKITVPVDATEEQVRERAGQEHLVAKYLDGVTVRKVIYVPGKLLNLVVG

[11] = Stability of compound in Escherichia coli NCIB 8743 S30 extract assessed as compound degradation incubated for 1 hr n presence of 14C-labeled isoleucine and acetyl-CoA by liquid scintillation counting method; format: ADME, subcellular
Summary of the method: (§2)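 Inhibitor (5 μM stock) incubated at 37 °C up to 48 h with S30 extract (1:3), or with extract plus acetyl-CoA (10 mM stock) (1:1:3). Aliquots at set times added to aminoacylation mix (30 mM Tris pH 8.0, 1 mM DTT, tRNA, 3 mM ATP, 30 mM KCl, 8 mM MgCl₂, 10 μM ¹⁴C-isoleucine) at 37 °C; quenched after 1 min, ileRS activity by scintillation counting.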

[12] = Stability of compound in Escherichia coli BL21 (DE3) pLysS S30 extract assessed as compound degradation at 0.25 uM in presence of 14C-labeled isoleucine and acetyl-CoA by liquid scintillation counting method; format: ADME, subcellular
[13] = Stability of compound in Escherichia coli NCIB 8743 S30 extract assessed as compound degradation incubated for 48 hr in presence of 14C-labeled isoleucine and acetyl-CoA by liquid scintillation counting method; format: ADME, subcellular; summary of the method: as §2
Isoleucine--tRNA ligase = Isoleucine--tRNA ligase (Escherichia coli K-12, UniProt P00956); experiment: Inhibition of purified Escherichia coli BL21 (DE3) ileRS incubated for 10 mins in presence of 14C-labeled isoleucine by radiolabel transfer assay; conditions: read-out: Ki(app)
Isoleucine--tRNA ligase, sequence (P00956 whole entry): as the sequence (P00956 whole entry) above

[14] = target: Isoleucine--tRNA ligase (Escherichia coli K-12) (UniProt P00956); experiment: Inhibition of ileRS in Escherichia coli NCIB 8743 S30 extract assessed as aminoacylation at 250 nM incubated for 5 mins in presence of 14C-labeled isoleucine by liquid scintillation counting method relative to control; set-up: scale not given: the % may be the effect or the level left; summary of the method: as §1
[15] = target: Leucine--tRNA ligase (Escherichia coli (strain K12)) (UniProt P07813); experiment: Inhibition of leuRS in Escherichia coli BL21 (DE3) pLysS S30 extract over expressing YhhY incubated for 5 mins in presence of 14C-labeled leucine by liquid scintillation counting method
[16] = target: Isoleucine--tRNA ligase (Escherichia coli K-12) (UniProt P00956); experiment: Inhibition of ileRS in Escherichia coli BL21 (DE3) pLysS S30 extract over expressing YhhY incubated for 60 mins in presence of 14C-labeled isoleucine and acetyl-CoA by liquid scintillation counting method
[17] = Stability of compound in Escherichia coli NCIB 8743 S30 extract assessed as compound degradation at 0.25 uM in presence of 14C-labeled isoleucine and acetyl-CoA by liquid scintillation counting method; format: ADME, subcellular; summary of the method: as §2
Leucine--tRNA ligase = Leucine--tRNA ligase (Escherichia coli (strain K12), UniProt P07813); experiment: Inhibition of purified Escherichia coli BL21 (DE3) leuRS incubated for 10 mins in presence of 14C-labeled leucine by radiolabel transfer assay; conditions: read-out: Ki(app)
Leucine--tRNA ligase, sequence (P07813 whole entry): as the sequence (P07813 whole entry) above

Row | Compound | inhibition [1] | Activity [2] | inhibition [3] | inhibition [4] | inhibition [5] | inhibition [6] | inhibition [7] | Ki (Tyrosine--tRNA ligase) [nM] | inhibition [8] | inhibition [9] | inhibition [10] | Stability [11] | Stability [12] | Stability [13] | Ki (Isoleucine--tRNA ligase) [nM] | Activity [14] [%] | inhibition [15] | inhibition [16] | Stability [17] | Ki (Leucine--tRNA ligase) [nM]
1 | Nc1ncnc2c1ncn2[C@@H]1O[C@H](COS(=O)(=O)NC(=O)[C@@H](N)Cc2ccc(O)cc2)[C@@H](O)[C@H]1O | Active | 0.05 to 1.8% | Active | Active | Active | Active | Active | – | – | – | – | – | – | – | – | – | – | – | – | –
2 | N[C@@H](Cc1ccc(O)cc1)C(=O)NS(=O)(=O)OC[C@H]1O[C@@H](n2ccc(=O)[nH]c2=O)[C@H](O)[C@@H]1O | Active | 37 to 62% | Active | Active | Active | Active | Active | 43.4 | – | – | – | – | – | – | – | – | – | – | – | –
3 | CC(C)C[C@H](N)C(=O)NS(=O)(=O)OC[C@H]1O[C@@H](n2cnc3c(N)ncnc32)[C@H](O)[C@@H]1O | – | – | Active | – | Active | Active | Active | – | inactive | – | – | – | – | – | – | – | – | – | – | –
4 | Nc1ccn([C@@H]2O[C@H](COS(=O)(=O)NC(=O)[C@@H](N)Cc3ccc(O)cc3)[C@@H](O)[C@H]2O)c(=O)n1 | – | inactive | Active | inactive | Active | Active | Active | 1480 | – | – | – | – | – | – | – | – | – | – | – | –
5 | CC(C)C[C@H](N)C(=O)NS(=O)(=O)OC[C@H]1O[C@@H](n2ccc(N)nc2=O)[C@H](O)[C@@H]1O | – | – | Active | – | Active | Active | Active | – | inactive | – | – | – | – | – | – | – | – | – | – | 9.8

The remaining lines, values ahead:

Row | inhibition [1] | Activity [2] | inhibition [3] | inhibition [4] | inhibition [5] | inhibition [6] | inhibition [7] | Ki (Tyrosine--tRNA ligase) [nM] | inhibition [8] | inhibition [9] | inhibition [10] | Stability [11] | Stability [12] | Stability [13] | Ki (Isoleucine--tRNA ligase) [nM] | Activity [14] [%] | inhibition [15] | inhibition [16] | Stability [17] | Ki (Leucine--tRNA ligase) [nM] | Compound
6 | – | 37 to 62% | – | – | – | – | – | 149 | – | – | – | – | – | – | – | – | – | – | – | – | Cn1c(=O)ccn([C@@H]2O[C@H](COS(=O)(=O)NC(=O)[C@@H](N)Cc3ccc(O)cc3)[C@@H](O)[C@H]2O)c1=O
7 | – | – | Active | – | Active | Active | Active | – | inactive | Active | inactive | Stable | Stable | Stable | 55 | 5 to 14 | Active | inactive | Stable | – | CC[C@H](C)[C@H](N)C(=O)NS(=O)(=O)OC[C@H]1O[C@@H](n2ccc(=O)[nH]c2=O)[C@H](O)[C@@H]1O
8 | – | – | Active | – | Active | Active | Active | – | inactive | Active | Active | Stable | Stable | Stable | – | 0.05 to 1.8 | Active | inactive | Stable | – | CC[C@H](C)[C@H](N)C(=O)NS(=O)(=O)OC[C@H]1O[C@@H](n2cnc3c(N)ncnc32)[C@H](O)[C@@H]1O
9 | – | – | – | – | – | – | – | – | – | – | – | – | – | – | – | – | – | – | – | 29.5 | CC(C)C[C@H](N)C(=O)NS(=O)(=O)OC[C@H]1O[C@@H](n2ccc(=O)n(C)c2=O)[C@H](O)[C@@H]1O
10 | – | – | – | – | – | – | – | – | – | – | – | Stable | – | Stable | 1040 | 17 to 34 | – | – | – | – | CC[C@H](C)[C@H](N)C(=O)NS(=O)(=O)OC[C@H]1O[C@@H](n2ccc(=O)n(C)c2=O)[C@H](O)[C@@H]1O
11 | – | – | Active | – | Active | Active | Active | – | inactive | – | – | – | – | – | – | – | – | – | – | 20.8 | CC(C)C[C@H](N)C(=O)NS(=O)(=O)OC[C@H]1O[C@@H](n2ccc(=O)[nH]c2=O)[C@H](O)[C@@H]1O
12 | – | – | Active | – | Active | Active | Active | – | inactive | Active | inactive | Stable | – | Stable | 17.2 | 5 to 14 | Active | inactive | – | – | CC[C@H](C)[C@H](N)C(=O)NS(=O)(=O)OC[C@H]1O[C@@H](n2ccc(N)nc2=O)[C@H](O)[C@@H]1O

— ChEMBL document CHEMBL4393677, “Comparative analysis of pyrimidine substituted aminoacyl-sulfamoyl nucleosides as potential inhibitors targeting class I aminoacyl-tRNA synthetases” (Eur J Med Chem, 2019)
